The values below come from ChEMBL document CHEMBL3352369, “Design, synthesis and biological evaluation of novel 1-hydroxyl-3-aminoalkoxy xanthone derivatives as potent anticancer agents” (Eur J Med Chem, 2014).

Activity calls are given as the source filed them. The calls are words filed in the database; no cut-off is given here.

Common to all, as to assay type: functional, cell-based
A short description of test [1]: Antiproliferative activity against human Bel7402 cells assessed as inhibition of cell viability after 48 hrs by MTT assay. Particulars: Bel-7402, 48 h. The gist of the method: (§1)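 A549, BEL-7402 and CNE lines from SIBS (Shanghai), grown as monolayer in RPMI 1640 with 10% FBS. 5000 cells/well in 96-well plates, graded concentrations for 48 h. MTT incubation 4 h at 37 C, DMSO solubilisation, A490 read. IC50 derived from survival relative to untreated control; 5-fluorouracil reference.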

Test [2] deals with CNE. In words: Antiproliferative activity against human CNE cells assessed as inhibition of cell viability after 48 hrs by MTT assay. The gist of the method: as §1
For orientation: Tetrazolium assays rely on reduction of a dye to a coloured formazan, in cell work by metabolically active cells.

For test [3], the system named is A549. Put plainly: Antiproliferative activity against human A549 cells assessed as inhibition of cell viability after 48 hrs by MTT assay. The conditions noted are these: A549, 48 h. The gist of the method: as §1
Test [4] has as its system MGC-803. Put plainly: Antiproliferative activity against human MGC803 cells assessed as inhibition of cell viability after 48 hrs by MTT assay. The conditions noted are these: MGC-803, 48 h. The gist of the method: (§2)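 MGC-803 cells from SIBS (Shanghai), monolayer in RPMI 1640 with 10% FBS. 5000 cells/well in 96-well plates, exposed to compound for 24, 48 or 72 h. MTT added for a further 4 h at 37 C, formazan dissolved in DMSO, absorbance read at 490 nm. Survival rate = sample/control absorbance × 100%. n = 5, three independent experiments, two-tailed t-test.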

Test [5] deals with MGC-803. Put plainly: Anticancer activity against human MGC803 cells assessed as cell shrinkage and deformation at 100 uM after 72 hrs by inverted phase contrast microscopy assay.
Test [6] has as its system MGC-803. In words: Anticancer activity against human MGC803 cells assessed as inhibition of cell viability at 0.01 to 100 uM by MTT assay. Particulars: TDE = time-dependent effect. The gist of the method:
as §2

The test system of test [7] is MGC-803. Put plainly: Induction of apoptosis in human MGC803 cells assessed as nuclear condensation after 24 hrs.
The subject of test [8] is MGC-803. In words: Anticancer activity against human MGC803 cells assessed as colony formation at > 1 uM after 24 hrs. The gist of the method:
(§3)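 Clonogenic assay: MGC-803 seeded at 200 cells/well in 6-well plates and treated for 24 h. Then kept 10 d at 37 C in humidified CO2. Colonies of >50 cells counted; survival expressed as percent of untreated control (100%). n = 3, three independent experiments.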

Test [9] deals with MGC-803. Put plainly: Anticancer activity against human MGC803 cells assessed as inhibition of cell viability after 24 to 72 hrs by MTT assay. The gist of the method:
as §2

The test system of test [10] is MGC-803. Put plainly: Induction of apoptosis in human MGC803 cells assessed as change in mitochondrial membrane potential by Rhodamine 123 assay. The gist of the method: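 Mitochondrial membrane potential measured with the cationic dye rhodamine 123 in treated MGC-803 cells at 10, 50 and 100 μM. Cellular fluorescence intensity normalised to baseline values of untreated control as a semiquantitative index.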

Test [11] concerns MGC-803. Put plainly: Antiproliferative activity against human MGC803 cells assessed as inhibition of cell viability after 72 hrs by MTT assay. Particulars: MGC-803, 72 h. The gist of the method:
as §2

Test [12] relates to MGC-803. In words: Antiproliferative activity against human MGC803 cells assessed as inhibition of cell viability after 24 hrs by MTT assay. Particulars: MGC-803, 24 h. The gist of the method: as §2
In test [13] the test system is MGC-803. In words: Induction of apoptosis in human MGC803 cells assessed as koss of Ca2+ homeostasis after 24 hrs by fluorescence microscopy.
Test [14] relates to MGC-803. Put plainly: Anticancer activity against human MGC803 cells assessed as colony formation after 24 hrs. The gist of the method: as §3

What is called IC50 is the concentration that gives 50% inhibition. For `O=c1c2ccccc2oc2cc(OCCCCN3CCOCC3)cc(O)c12`, the IC50 in test [1], in test [2], in test [3] and in [4] was greater than 100 µM each time.
On to `CN(C)CCCCOc1cc(O)c2c(=O)c3ccccc3oc2c1`, for which the IC50 came to 20.3 µM in test [1], 3.81 µM in test [2], 8.83 µM in test [3] and 5.99 µM in test [4].
On the same counts, the results for `O=c1[nH]cc(F)c(=O)[nH]1` [FLUOROURACIL] are 19.8 µM, 15.1 µM, 7.62 µM and 7.76 µM.
On the same counts, the results for `O=c1c2ccccc2oc2cc(OCCCCN3CCCCC3)cc(O)c12` are 54.4 µM, 16.2 µM, 88.4 µM and 28.2 µM.
On the same counts, the results for `O=c1c2ccccc2oc2cc(OCCCCCN3CCCC3)cc(O)c12` are 18.2 µM, 12.1 µM, 5.99 µM and 3.81 µM.
Take `O=c1c2ccccc2oc2cc(OCCN3CCCC3)cc(O)c12`: the IC50 in [1] was found to be 14.6 µM; in test [2], 11.3 µM; in test [3], 12.8 µM; in test [4] it was 5.63 µM.
Consider `O=c1c2ccccc2oc2cc(OCCCCCBr)cc(O)c12`, for which the IC50 is 77.2 µM in [1], greater than 100 µM in test [2], greater than 100 µM in test [3] and 24.4 µM in test [4].
With `C[N+]1(CCCCCOc2cc(O)c3c(=O)c4ccccc4oc3c2)CCCC1`, the IC50 in test [1] was greater than 100 µM; in test [2] it was 3.88 µM; in test [3] it was 10.7 µM; in test [4] it was 12.7 µM.
Regarding `CCN(CC)CCCCOc1cc(O)c2c(=O)c3ccccc3oc2c1`, the IC50 is 20.1 µM in [1]; 3.63 µM in test [2]; 7.57 µM in test [3]; 1.82 µM in test [11]; 11.9 µM in test [12]; 3.57 µM in test [4]. The inhibition entry in test [5] and in test [8] was “Active” each time. Besides, the inhibition entry in [6] is “tde”; in [7] it was “Dose-dependent effect”; in test [9], “Dose-dependent effect”; in test [14], “Dose-dependent effect”. Moreover, the Activity result in test [10] and in test [13] was “Dose-dependent effect” in each case.
For the compound `O=c1c2ccccc2oc2cc(OCCCCCCBr)cc(O)c12`, the IC50 in [1], in [2], in test [3] and in test [4] was greater than 100 µM throughout.
On to `O=c1c2ccccc2oc2cc(OCCBr)cc(O)c12`, for which the IC50 in [1] was greater than 100 µM; in test [2] it was greater than 100 µM; in test [3], greater than 100 µM; in test [4], 21.5 µM.
`C[N+]1(CCCCOc2cc(O)c3c(=O)c4ccccc4oc3c2)CCCCC1`: the IC50 in test [1] is greater than 100 µM; in test [2], 26.5 µM; in test [3], 19.2 µM; in test [4] it was 5.13 µM.
On the same counts, the results for `O=c1c2ccccc2oc2cc(OCCCBr)cc(O)c12` are greater than 100 µM, greater than 100 µM, greater than 100 µM and 28.9 µM.
On the same counts, the results for `C[N+]1(CCCCCCOc2cc(O)c3c(=O)c4ccccc4oc3c2)CCCC1` are 23.9 µM, 4.82 µM, 9.95 µM and 14.8 µM.
On the same counts, the results for `O=c1c2ccccc2oc2cc(OCCCN3CCCC3)cc(O)c12` are 13 µM, 6.25 µM, 11.6 µM and 6.66 µM.
For the compound `C[N+](C)(C)CCCCOc1cc(O)c2c(=O)c3ccccc3oc2c1`, the IC50 is greater than 100 µM in [1], 38.5 µM in [2], 83.9 µM in [3] and 38.1 µM in test [4].
On the same counts, the results for `O=c1c2ccccc2oc2cc(OCCCCCCN3CCCC3)cc(O)c12` are 17.9 µM, 1.24 µM, 8.94 µM and 5.32 µM.
On the same counts, the results for `C[N+]1(CCOc2cc(O)c3c(=O)c4ccccc4oc3c2)CCCC1` are greater than 100 µM, 65.9 µM, greater than 100 µM and 83.3 µM.
On the same counts, the results for `CC[N+](C)(CC)CCCCOc1cc(O)c2c(=O)c3ccccc3oc2c1` are greater than 100 µM, greater than 100 µM, 13 µM and 4.61 µM.
For the compound `O=c1c2ccccc2oc2cc(OCCCCN3CCCC3)cc(O)c12`, the IC50 in test [1] was 20.8 µM; in test [2], 5.97 µM; in test [3], 18.5 µM; in test [4], 4.5 µM.
On the same counts, the results for `C[N+]1(CCCCOc2cc(O)c3c(=O)c4ccccc4oc3c2)CCCC1` are greater than 100 µM, greater than 100 µM, 19.5 µM and 8.04 µM.
On the same counts, the results for `O=c1c2ccccc2oc2cc(OCCCCBr)cc(O)c12` are 67.9 µM, 85.6 µM, greater than 100 µM and 22.7 µM.
On the same counts, the results for `C[N+]1(CCCOc2cc(O)c3c(=O)c4ccccc4oc3c2)CCCC1` are greater than 100 µM, greater than 100 µM, greater than 100 µM and 9.66 µM.
Regarding `C[N+]1(CCCCOc2cc(O)c3c(=O)c4ccccc4oc3c2)CCOCC1`, the IC50 in test [1] is greater than 100 µM; in test [2], 92.9 µM; in [3] it was greater than 100 µM; in test [4] it was 17.6 µM.
